Laboratory results as given in ChEMBL document CHEMBL1122156, “A comparison of the inhibitory action of 5-(substituted-benzyl)-2,4-diaminopyrimidines on dihydrofolate reductase from chicken liver with that from bovine liver” (J Med Chem, 1982).

Assays:
[1] = target: T1, Dihydrofolate reductase (Gallus gallus) (UniProt P00378)
T1 sequence (whole entry): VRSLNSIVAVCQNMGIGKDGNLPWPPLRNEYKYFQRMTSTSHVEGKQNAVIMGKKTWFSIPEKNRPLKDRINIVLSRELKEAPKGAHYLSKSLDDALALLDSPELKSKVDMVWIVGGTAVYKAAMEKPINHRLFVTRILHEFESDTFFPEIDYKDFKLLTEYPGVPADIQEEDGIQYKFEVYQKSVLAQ

[2] = target: T2, Dihydrofolate reductase (Bos taurus) (UniProt P00376); assay: Inhibitory activity against bovine liver Dihydrofolate reductase at pH 7.2.
T2 sequence (whole entry): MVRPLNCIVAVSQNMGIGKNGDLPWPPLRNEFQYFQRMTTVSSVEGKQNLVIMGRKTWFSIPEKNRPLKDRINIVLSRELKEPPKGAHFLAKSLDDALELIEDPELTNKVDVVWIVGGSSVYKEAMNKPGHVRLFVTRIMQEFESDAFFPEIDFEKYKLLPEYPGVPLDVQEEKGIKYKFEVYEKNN
Outline: (§1)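 DHFR from chicken liver and from bovine liver, each assayed at pH 7.2 by the group's earlier-reported inhibition procedure. Potency is expressed as an apparent inhibition constant, reported as log(1/Ki app).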

[3] = target: T2, Dihydrofolate reductase (Bos taurus)
[4] = target: T1, Dihydrofolate reductase (Gallus gallus); assay: Inhibitory activity against chicken Dihydrofolate reductase at pH 7.2.
Outline: as §1

Log 1/Ki app [1]	Structure (SMILES)	further results
4.26	Nc1ncc(Cc2ccc(OC(F)(F)F)cc2)c(N)n1	Log 1/Ki app [3]: 5.42
4.26	CC(=O)Nc1ccc(Cc2cnc(N)nc2N)cc1	–
4.01	CN(C)c1ccc(Cc2cnc(N)nc2N)cc1	–
4.37	Nc1ncc(Cc2ccc([N+](=O)[O-])cc2)c(N)n1	–
4.79	Nc1ncc(Cc2ccc(F)cc2)c(N)n1	–

The next lines start with the compound.

Structure (SMILES)	Log 1/Ki app [1]	further results
COc1ccc(Cc2cnc(N)nc2N)cc1C(F)(F)F	4.99	–
CCCCCCCOc1ccc(Cc2cnc(N)nc2N)cc1	–	Log 1/Ki app [2]: 5.45
COCCOc1c(OC)cc(Cc2cnc(N)nc2N)cc1OC	3.64	–
CCCCOCc1cccc(Cc2cnc(N)nc2N)c1	5.17	–
Nc1ncc(Cc2cccc(I)c2)c(N)n1	4.79	Log 1/Ki app [3]: 6.15
Nc1ncc(Cc2cccc(F)c2)c(N)n1	4.7	–
Nc1ncc(Cc2ccccc2)c(N)n1	4.71	–
COCCOc1cccc(Cc2cnc(N)nc2N)c1	–	Log 1/Ki app [4]: 4.83; Log 1/Ki app [2]: 5.58
COc1ccc(Cc2cnc(N)nc2N)cc1OC	4.46	Log 1/Ki app [3]: 5.66
Cc1cccc(Cc2cnc(N)nc2N)c1	4.72	–
Nc1ncc(Cc2cccc(Cl)c2)c(N)n1	5.01	–
Nc1ncc(Cc2cc(O)cc(O)c2)c(N)n1	–	Log 1/Ki app [2]: 3.39
